# Assay results: PubChem BioAssay AID1448 (The Scripps Research Institute Molecular Screening Center, 2008)
# Out of some 220,000 compounds screened, about 630 (0.29%) were called active. Many of the other results were omitted from the sample, so actives are more common in it than they were. A number with no mark means an inactive call.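 How the source made its calls: active means activation above its plate's cutoff, the mean activation of the plate's test wells plus 3 SD (cut at about 12% in these data); inactive means the rest.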
# Target: Mucolipin-3 (Homo sapiens) (UniProt Q8TDD5)
# Assay: human TRPML3 channel agonists, primary screen, cell-based, HEK293 TRPML3-YFP, Fluo-8 calcium fluorescence, 3 µM (AID 1448);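 further: 0% = DMSO only wells and 100% = carbachol wells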
# Conditions: at 3 µM, hits give high values, 100% = the carbachol control signal
# Method in brief: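 Material: TRPML3-YFP stable HEK293 cells | Dosing: One concentration, 3 µM nominal, 0.3% DMSO | Timing: 125 s total fluorescence read per well | Technique: Fluo-8 calcium dye fluorescence, ex 470-495, em 515-575 nm | Measure: Percent activation from peak-to-basal fluorescence ratio, scaled between DMSO and carbachol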
# Sequence of Mucolipin-3 (Homo sapiens) (Q8TDD5 whole entry, looked up): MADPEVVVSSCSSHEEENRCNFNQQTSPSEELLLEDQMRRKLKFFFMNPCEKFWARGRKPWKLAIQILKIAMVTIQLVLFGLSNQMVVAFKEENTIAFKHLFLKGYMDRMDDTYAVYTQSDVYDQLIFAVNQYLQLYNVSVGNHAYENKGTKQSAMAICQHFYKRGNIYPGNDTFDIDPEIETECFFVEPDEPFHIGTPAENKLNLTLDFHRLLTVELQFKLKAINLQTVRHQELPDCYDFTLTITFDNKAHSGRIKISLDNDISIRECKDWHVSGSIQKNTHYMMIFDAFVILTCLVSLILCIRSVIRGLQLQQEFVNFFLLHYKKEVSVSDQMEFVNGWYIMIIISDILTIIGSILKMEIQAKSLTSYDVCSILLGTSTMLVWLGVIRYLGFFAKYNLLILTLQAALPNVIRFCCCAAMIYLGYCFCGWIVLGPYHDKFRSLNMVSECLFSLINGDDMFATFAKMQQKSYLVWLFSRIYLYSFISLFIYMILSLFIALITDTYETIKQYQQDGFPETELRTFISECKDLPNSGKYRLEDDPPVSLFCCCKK
row,SMILES,activation
1,N#C/C(=C/c1ccc(N2CCCCC2)o1)C(=O)NCCc1c[nH]c2ccccc12,15.6% (active)
2,S=c1nc(C23CC4CC(CC(C4)C2)C3)nc2sccn12,0.26%
3,COc1ccc(Cl)cc1N(CC(=O)N/N=C/c1ccc(OCC(N)=O)cc1)S(C)(=O)=O,0.86%
4,CCN1/C(=C/C(=S)Nc2ccccc2)Sc2ccccc21,-0.23%
5,CC(/C=C/c1ccco1)=N/NC(=O)C1COc2ccccc2O1 (stereo not drawn),1.2%
6,Cc1nc2sc(C(=O)c3ccccc3)c(N)c2c2c1CCCC2,-0.35%
7,O=S(=O)(Nc1cc(S(=O)(=O)N2CCOCC2)ccc1N1CCCC1)c1cccs1,-0.45%
8,O=C(Nc1ccccc1C(=O)O)c1cc(S(=O)(=O)N2CCCCC2)cs1,-0.64%
9,CN(c1ccccc1)c1ccc(/C=c2\s/c(=C(/C#N)C(=O)C(C)(C)C)n(Cc3ccco3)c2=O)cc1,14.8% (active)
10,COc1ccc(N2C(=O)/C(=C\c3ccco3)N=C2SCC(N)=O)cc1Cl,0.09%
11,CCOC(=O)C1=C(NC(=S)NC(=O)c2ccccc2)c2ccccc2CC1(C)C,43.3% (active)
12,Cc1cccc(C)c1N1CCN(S(=O)(=O)N2CCOCC2)CC1,1.69%
13,OCC(O)CN(c1ccccc1)c1ccccc1 (stereo not drawn),0.25%
14,Cc1cc(Cl)ccc1OCc1nc(-c2ccncc2)no1,-0.07%
15,c1csc(-c2nnc(COc3ccc4c(c3)OCO4)o2)c1,0.41%
16,O=C(CSc1nnc(-c2ccccc2)o1)N1CCOCC1,0.92%
17,CCc1ccc2ncc(C(=O)c3ccccc3)c(N3CCOCC3)c2c1,-0.05%
18,COc1ccc(C(=O)N/N=c2\oc3ccccc3cc2C(N)=O)cc1,0.85%
19,Cc1nc(COc2cccc(Cl)c2)sc1C(=O)/C=C/N(C)C,-0.16%
20,Cc1cc2nc3c(=O)n(Cc4ccccc4)c(=O)[nH]c3nc2cc1N,23.9% (active)
21,O=C(NNC(=S)NCc1ccco1)C(c1ccccc1)c1ccccc1,0.93%
22,CCN1/C(=C\c2ccc3ccccc3[n+]2CC)Sc2cc(C)ccc21,16.6% (active)
23,Cn1c(SCC(=O)c2ccc(F)cc2)nnc1-c1ccccn1,-0.33%
24,O=C(CSc1nncn1-c1cccnc1)N1CCOCC1,0.63%

row,SMILES,activation
1,Cc1cc(C)nc(/N=C2\NC(=O)CC(C(=O)O)N2c2ccc(Cl)cc2Cl)n1 (stereo not drawn),0.53%
2,Cc1ccc2c(c1)-c1c(ssc1=S)C(C)(C)N2C(=O)CN1C(=O)c2ccccc2C1=O,-0.04%
3,COc1ccc(C(=O)NC(=S)NNC(=O)CCc2ccccc2)cc1,2.05%
4,COc1ccc(S(=O)(=O)N2CCOCC2)c(C)c1C,0.66%
5,COC(=O)C1=C(C)N(c2ccc(Br)cc2)C(=O)/C1=C\c1ccco1,0.24%
6,CCN(CC)S(=O)(=O)c1cc([N+](=O)[O-])ccc1N=Nc1c(O)n(C)c2ccccc12,0.98%
7,O=C(NCc1cccnc1)C(=O)Nc1nc(-c2ccccc2)cs1,0.51%
8,NS(=O)(=O)c1ccc(NC(=O)COC(=O)c2cc3ccccc3oc2=O)cc1,0.31%
9,O=C(Nc1ccc(N2CCN(C(=O)c3ccccc3)CC2)c(Cl)c1)c1ncn[nH]1,-0.11%
10,COc1cc(OC)cc(/C(N)=N/O)c1,0.62%
11,COC(=O)CCC(=O)N1CCCC(CO)(Cc2ccccc2)C1 (stereo not drawn),0.26%
12,C/C(=N\Nc1nc(N2CCOCC2)nc(N2CCOCC2)n1)c1ccc([N+](=O)[O-])cc1,0.78%
13,COc1ccc(C2(CNC(=O)C(c3ccccc3)c3ccccc3)CCOCC2)cc1OC,0%
14,COc1ccc(S(=O)(=O)N2CCCCC2)cc1Br,9.19%
15,O=C(NNS(=O)(=O)Cc1ccccc1)c1ccc([N+](=O)[O-])cc1,0.34%
16,CCn1c(CSc2nc(C)cc(C)n2)nnc1SCC(N)=O,0.87%
17,COc1cc(/C=C(\C#N)c2nc3c(s2)CC(C)CC3)ccc1O (stereo not drawn),12.4% (active)
18,COc1ccc(-c2cn(-c3ccc(OC)cc3)c(=S)[nH]2)cc1,0.32%
19,CCN(CC)c1ccc(C(=O)c2cnc(/N=C/N(C)C)s2)cc1,-0.38%
20,CC(C)c1c(O)nc(SCCOc2ccc(Cl)cc2)[nH]c1=O,0.56%
21,Cc1nn(C)cc1N1C(=O)c2cccc3c(N)ccc(c23)C1=O,16.9% (active)
22,CCC(C(=O)OCC(=O)Nc1ccc(C(=O)Nc2ccc(OC)cc2)cc1)c1ccccc1 (stereo not drawn),1.2%
23,CN(Cc1cc2cc(F)ccc2[nH]1)Cc1nc(-c2cnccn2)no1,0.76%
24,O=C(NCCN1CCOCC1)c1ccc2c(c1)N(Cc1ccc(Cl)cc1)CCS2,0.23%

row,SMILES,activation
1,CCN(CC)C(=O)CC1(c2ccccc2OC)CCOC(C(C)C)C1 (stereo not drawn),17.3% (active)
2,CN(CCc1ccccn1)S(=O)(=O)c1ccc2c3c(cccc13)C(=O)N2,0.24%
3,CN(C)c1ccnc2sc(C(=O)c3ccccc3)c(N)c12,-0.55%
4,O=S(=O)(N1CCCCC1)N1CCNCC1,0.7%
5,c1ccc2c(CSCc3nc4ccccc4[nH]3)cccc2c1,0.61%
6,Nc1c(C(=O)c2cccs2)sc2nsc(SCCN3CCCCC3)c12,23.1% (active)
7,Cc1cccc(C)c1N1CCN(S(=O)(=O)N2CCCCC2)CC1,57.5% (active)
8,O=[N+]([O-])/C=C1\CCCCCN1,0.64%
9,O=C(c1cccc(F)c1)N1CCN(c2ccc([N+](=O)[O-])c3cccnc23)CC1,0.25%
10,CC(C[N+](C)(C)C)OC(N)=O (stereo not drawn),3.52%
11,COC(=O)c1ccccc1N=Nc1c(C)[nH][nH]c1=O,0.25%
12,O=C(CC(O)(C(F)(F)F)C(F)(F)F)Nc1ccc(Cl)c(Cl)c1,17.3% (active)
13,Cc1nonc1C1CCCN1Cc1nc(-c2ccc(F)cc2F)oc1C (stereo not drawn),0.58%
14,O=C(NCCN1C(=O)S/C(=C\c2cccnc2)C1=O)c1ccc(S(=O)(=O)N2CCCC2)cc1,-0.11%
15,COC(=O)c1ccc(NC(=O)c2ccccc2NS(=O)(=O)c2ccccc2)cc1,11.1%
16,COc1ccc(-c2noc(CN(C)S(=O)(=O)c3ccc(C)cc3)n2)cc1,138% (active)
17,O=C(NC(CC(=O)N1CCN(c2ccccc2)CC1)c1ccccc1)c1ccccc1Cl (stereo not drawn),-0.24%
18,COc1ccccc1N(CC(=O)N1CCCCC1)S(=O)(=O)c1ccccc1,162% (active)
19,COc1ccc(/C=N/NC(=O)C(C)N(c2ccc(OC)cc2)S(C)(=O)=O)cc1 (stereo not drawn),0.53%
20,COc1cccc(CC(=O)N2CCCC(CCC(=O)N3CCN(c4ccccn4)CC3)C2)c1 (stereo not drawn),2.9%
21,CCN1/C(=C/c2ccc3ccc(C)cc3[n+]2CC)Sc2ccccc21,12.7% (active)
22,C=C(C)Cn1c(C)cc(C)c(S(=O)(=O)c2ccccc2C)c1=O,42% (active)
23,CC1CCCC(NC(=O)COC(=O)[C@@H]2CC(O)CN2S(=O)(=O)c2ccc3c(c2)OCCO3)C1C (stereo partly drawn),0.86%
24,Cc1cccc(NC(=O)CN2C(=O)c3ccccc3C2=O)c1C,1.15%

row,SMILES,activation
1,Cc1ccc(OCC(=O)Nc2ccccc2Sc2ccc(Cl)cc2)c([N+](=O)[O-])n1,0.1%
2,COc1ccccc1Cn1c(C)nnc1-c1cnn(C)c1N,-0.66%
3,COc1cc(NC(=O)c2cccnc2SC)cc(OC)c1,-0.28%
4,NC(=O)c1ccc(NC(=O)COC(=O)c2c3c(nc4ccccc24)/C(=C\c2ccc4c(c2)OCO4)CCC3)cc1,29.2% (active)
5,CCOC(=O)c1c(-c2ccccc2)csc1NC(=S)NC(=O)c1ccccc1,-0.33%
6,Cc1cccc(OCC(=O)NC(=S)Nc2ccccc2N2CCOCC2)c1,0.19%
7,CC(=O)Oc1ccccc1C(=O)Nc1ncc([N+](=O)[O-])s1,16.7% (active)
8,CCc1c(C)nc2c(-c3ccccc3)c(C)nn2c1Nc1ccc(NC(C)=O)cc1,-0.72%
9,O=C(COC(=O)c1ccc(NS(=O)(=O)c2cccs2)cc1O)Nc1ccc(F)cc1,0.82%
10,Cc1cccc(-n2cnc(C(=O)NNC(=S)Nc3ccccc3)c2)n1,0.89%
11,COc1cc(/C=N/Nc2nc3ccccc3s2)ccc1O,-0.85%
12,COc1ccc(Cl)cc1N(CC(=O)N1CCCCC1)S(C)(=O)=O,56.7% (active)
13,Cc1ccccc1C(=O)NNC(=O)CN1C(=O)c2ccccc2C1=O,1.17%
14,Cc1cc2c(cc1C)N(C(=O)CN1C(=O)c3ccccc3C1=O)C(C)(C)c1ssc(=S)c1-2,81.4% (active)
15,CCC(C(=O)Nc1ccc(C(C)C)cc1)c1ccccc1 (stereo not drawn),15.7% (active)
16,CCN(CC)C(=O)CSc1nc2ccccc2n1CC(=O)N1CCN(c2ccccc2OC)CC1,-0.02%
17,COCCNc1cc(NCCOC)c([N+](=O)[O-])cc1[N+](=O)[O-],0.69%
18,COCc1[nH][nH]c(=O)c1C=Nc1ccc(F)cc1F,0.21%
19,O=C(CC(=O)Nc1ccc(Cl)c(Cl)c1)N/N=C/c1ccc(O)cc1,0.24%
20,CC(C)C(=O)Nc1cccc(NC(=S)NC(=O)C(c2ccccc2)c2ccccc2)c1,1.07%
21,CC(C)(C)OC(=O)N1CCC(NC(=O)c2[nH]cnc2C(=O)N[C@@H](Cc2ccccc2)C(=O)OCc2ccccc2)CC1,0.25%
